S100A4 MyoIIA: inhibitors of S100A4-myosin IIA peptide binding, primary screen, biochemical, fluorescence polarization, TAMRA-MyoIIA peptide; inhibition, % at 10.7 µM; AID 652163, 2013; Protein S100-A4 (Homo sapiens), P26447; actives 0.14% (n = 360,000);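 active = mean inhibition of at least 70% across replicates, with every replicate also reaching that level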
Target sequence (P26447 whole entry, looked up): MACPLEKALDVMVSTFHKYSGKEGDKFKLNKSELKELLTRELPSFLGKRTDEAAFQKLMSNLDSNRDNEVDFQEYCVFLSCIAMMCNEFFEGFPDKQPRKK
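Assay system: human S100A4 monomer with TAMRA-labelled myosin IIA peptide / Buffer or medium: Calcium-containing HEPES buffer, pH 7.2 / Reagent: TAMRA-labelled myosin IIA heavy-chain peptide probe, 5 nM / Compound: one dose per compound / Timing: polarization read 5 min after assay mix addition, stable 5–60 min / Benchmarks: neutral control DMSO, positive control TFP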
PKA-R2B activ: activators of PKA-R2B holoenzyme, primary screen, biochemical, fluorescence polarization, Cy5-IP20, human | PKA-R2B holoenzyme dissociation; R2B truncated from residue 108, S112A mutant; 0% DMSO only, 100% 113 µM cGMP | activation, % at 11.4 µM | actives 0.079% (n = 340,000) | AID 504700, 2011;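 active = activation above a cutoff set at the mean over all compounds plus 3 SD, cut at about 18% in these data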;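 also: higher means more holoenzyme dissociation and a rise in polarization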
PKA-R1A act: activators of PKA-R1A holoenzyme, primary screen, biochemical, fluorescence polarization, Cy5-IP20, bovine R1A, mouse PKAc | PKA-R1A dissociation; scaled: DMSO 0%, 113 µM cGMP 100% | activation, % at 11.4 µM | actives 0.083% (n = 340,000) | AID 504707, 2011;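 active = percent activation above the mean of all tested compounds plus 3 SD, cut at about 19% in these data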;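 also: higher means more PKAc released from R1A so a rise in polarization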
SIRT5 inh: SIRT5 desuccinylase inhibitors, primary screen, biochemical, fluorescence imaging, single point, set 5; NAD-dependent protein deacylase sirtuin-5, mitochondrial (Homo sapiens), Q9NXA8; Purified SirT5, succinyl-peptide AMC, trypsin-coupled fluorescence; inhibition, % at 15 µM; actives 1.1% (n = 330,000); AID 652115, 2013; in the data active = inhibition above about 15%
Target sequence (Q9NXA8 whole entry, looked up): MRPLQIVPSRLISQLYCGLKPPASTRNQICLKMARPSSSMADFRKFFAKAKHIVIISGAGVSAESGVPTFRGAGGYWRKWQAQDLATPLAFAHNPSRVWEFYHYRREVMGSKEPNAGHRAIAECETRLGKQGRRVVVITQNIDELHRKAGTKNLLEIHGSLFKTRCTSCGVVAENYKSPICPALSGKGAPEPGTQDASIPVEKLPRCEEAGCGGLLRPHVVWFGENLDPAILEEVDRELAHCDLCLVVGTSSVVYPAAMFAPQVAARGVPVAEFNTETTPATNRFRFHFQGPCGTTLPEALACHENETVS
CRFBP-R2 block: antagonists of CRF-BP/CRF-R2 complex, primary screen, cell-based, HEK293, calcium dye fluorescence, uHTS. CRF-induced calcium fluorescence. actives 0.59% (n = 350,000). inhibition, % at 11.8 µM;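 active = inhibition of the ligand-induced calcium signal above about 50% at the single tested concentration, limit read from the data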
* = called active by the depositor; · = not tested or not shown. The list is not random: actives were taken first. Their share in the collection is about 1.5%.

SMILES	S100A4 MyoIIA	PKA-R2B activ	PKA-R1A act	SIRT5 inh	CRFBP-R2 block
O=C(COC(=O)/C=C/c1ccc(Cl)cc1)NC1CC1	-2.7	-6.7	2.1	21.4*	5.5
O=S(=O)(c1ccccc1)N1CC2(C1)[C@@H](c1ccccc1)[C@@H](CO)N2CCC(F)(F)F	-30.1	·	·	-1.5	·
O=C(NC1CCS(=O)(=O)C1)c1cccc(Br)c1 (stereo not drawn)	22.2	1.1	5.6	17.3*	3.4
Cc1ccc(-c2csc(Nc3ccc(C(=O)O)cc3)[n+]2Cc2ccccc2)cc1	15.0	-3.6	-3.5	-0.5	69.0*
C[C@@H]1CN([C@H](C)CO)C(=O)c2cc(NC(=O)CCCCCC(=O)Nc3ccccc3N)ccc2O[C@H]1CN(C)C(=O)Nc1ccc2c(c1)OCO2	8.1	·	·	1.7	·
C#CCOCCOCCOCCNc1nc(N2CCN(C(=O)CCCCCCCCCCNC(=O)Cn3cc(C[C@@H](C)O)nn3)CC2)nc(N2CCN(C(=O)CCCCCCCCCCNC(=O)[C@H](CO)n3cc(CCCSC)nn3)CC2)n1	2.0	-7.4	8.0	19.5*	0.5
C[C@@H]1CN([C@@H](C)CO)C(=O)c2cc(C3=CCCCC3)cnc2O[C@@H]1CN(C)C(=O)c1ccncc1	1.5	·	·	4.5	·
CCCC#Cc1cnc2c(c1)C(=O)N([C@H](C)CO)C[C@@H](C)[C@@H](CN(C)S(=O)(=O)c1cccc(OC)c1)O2	3.2	·	·	1.6	·
Cc1cc(C)n(C(=O)CNC(=O)c2cccs2)n1	2.6	-7.4	-16.7	23.3*	-3.0
C[C@H](CO)N1C[C@H](C)[C@H](CN(C)Cc2ccc(Oc3ccccc3)cc2)Oc2c(NS(C)(=O)=O)cccc2C1=O	-10.2	·	·	-0.8	·
C[C@@H]1CN([C@@H](C)CO)S(=O)(=O)c2ccc(/C=C/c3ccccc3)cc2O[C@H]1CN(C)C(=O)NC1CCCC1	-0.1	·	·	16.2*	·
COc1ccc(-c2csc(NC(=O)c3ccccc3NS(=O)(=O)c3ccc(F)c(F)c3)n2)cc1	-2.7	-12.9	-8.7	2.2	84.3*
NC(=O)COC(=O)c1cccc(S(=O)(=O)N2CCCCC2)c1	-0.3	-0.9	-11.8	-3.2	85.6*
C[C@H](NC(=O)[C@H]1[C@H](CO)[C@H]2Cn3c(cccc3=O)[C@H]2N1C(=O)C1CC1)c1ccccc1	-11.1	·	·	0.1	·
O=C(NCC[C@@H]1CC[C@H](NC(=O)c2cccnc2)[C@H](CO)O1)Nc1ccc(C(F)(F)F)cc1	-2.9	·	·	-1.5	·
O=C(C1CCC1)N1CC[C@@H]2[C@@H](CO)Nc3ccc(C#Cc4cccc(F)c4)cc3[C@@H]21	-14.3	·	·	1.0	·
COC(=O)C1=C(N)c2c(F)cccc2C1(C#N)c1ccccc1 (stereo not drawn)	·	-0.8	-1.4	·	57.8*
O=C(Nc1ccc(O)cc1)c1cccc(Oc2ccc([N+](=O)[O-])cc2)c1	3.0	-10.8	0.3	-2.5	57.1*
CCn1c(CSCc2ccccc2)n[nH]c1=S	-0.5	3.8	-8.5	36.6*	-21.2
CCC(=O)N(Cc1c(C)nn(-c2ccccc2)c1Cl)c1ccc(Cl)cc1	-1.4	5.2	-1.7	-0.6	67.5*
C[C@@H]1CN([C@@H](C)CO)C(=O)c2ccccc2-c2ccccc2CO[C@H]1CN(C)Cc1ccc(C(=O)O)cc1	-4.8	·	·	-1.0	·
Cc1cccc(NC(=O)c2cccc([N+](=O)[O-])c2O)c1C	-3.2	2.0	-3.0	-2.7	58.7*
CN1C(=O)NC(c2ccccc2[N+](=O)[O-])C2=C1CCCC2=O (stereo not drawn)	117.4*	-6.5	-7.3	1.7	1.2
Cc1ccccc1-c1ccc([C@H]2[C@H](CO)N3C(=O)CN(C(=O)c4ccc(F)cc4)C[C@@H]23)cc1	4.9	·	·	1.7	·

Screens deposited in PubChem BioAssay by several laboratories.
